TRPC6 inh: blocks the mouse TRPC6 cation channel; Q61143; HEK293-TRPC6, membrane potential dye, ACh-evoked depolarization; hits give low values; B-score at 10 µM; actives 1.1% (n = 310,000); AID 2553;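 active means B-score under library mean minus 3 SD, initial fluorescence not abnormally high, positive integrated signal ratio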;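 further: B-score derived from integrated fluorescence ratio over the kinetic read; more negative B-score means stronger inhibition of depolarization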
Target sequence (Q61143 whole entry, looked up): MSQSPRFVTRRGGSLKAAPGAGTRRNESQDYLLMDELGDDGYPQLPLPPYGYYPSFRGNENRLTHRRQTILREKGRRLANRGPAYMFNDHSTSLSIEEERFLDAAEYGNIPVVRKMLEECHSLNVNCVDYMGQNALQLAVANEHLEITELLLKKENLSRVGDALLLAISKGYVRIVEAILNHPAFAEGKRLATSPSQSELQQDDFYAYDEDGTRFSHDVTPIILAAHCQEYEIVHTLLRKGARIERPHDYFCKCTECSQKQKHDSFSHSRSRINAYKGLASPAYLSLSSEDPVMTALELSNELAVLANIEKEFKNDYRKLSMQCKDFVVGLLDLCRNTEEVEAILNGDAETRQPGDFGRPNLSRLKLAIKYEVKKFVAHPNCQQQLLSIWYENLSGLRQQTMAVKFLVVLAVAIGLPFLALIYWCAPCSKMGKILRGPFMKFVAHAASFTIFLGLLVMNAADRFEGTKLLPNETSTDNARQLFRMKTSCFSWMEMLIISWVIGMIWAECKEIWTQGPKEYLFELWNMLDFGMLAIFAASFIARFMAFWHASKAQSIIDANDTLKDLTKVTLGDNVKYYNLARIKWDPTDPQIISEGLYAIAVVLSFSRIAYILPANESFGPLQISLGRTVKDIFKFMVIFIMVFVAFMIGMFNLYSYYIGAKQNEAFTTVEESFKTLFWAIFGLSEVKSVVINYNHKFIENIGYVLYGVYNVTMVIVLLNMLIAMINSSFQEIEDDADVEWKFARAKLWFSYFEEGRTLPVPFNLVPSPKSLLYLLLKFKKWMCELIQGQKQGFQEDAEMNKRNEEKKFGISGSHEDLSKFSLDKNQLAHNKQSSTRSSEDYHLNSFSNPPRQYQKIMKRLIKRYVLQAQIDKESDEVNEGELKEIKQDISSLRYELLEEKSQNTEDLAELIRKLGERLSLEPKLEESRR
TRPC6 activator: activates the mouse TRPC6 cation channel. Q61143. HEK293-TRPC6 membrane potential dye fluorescence; hits give high values. B-score at 10 µM. actives 0.13% (n = 310,000). AID 2550;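 active means B-score of the integrated fluorescence ratio above library mean plus 3 SD, and starting fluorescence ratio within library mean plus 5 SD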;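 further: higher score means more depolarization so channel activation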
TRPC4 agonist: activators of mouse TRPC4 channel; Q9QUQ5; HEK293 TRPC4beta/mu-opioid, Fluo4 calcium fluorescence; hits give high values; B-score at 10 µM; actives 0.49% (n = 310,000);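 active means B-score above 5 SD of library B-scores, and initial fluorescence ratio not above library mean plus 5 SD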;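 further: positive B-score marks a calcium rise read as TRPC4 activation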
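Assay system: HEK293 stable line with TRPC4beta plus mu-opioid receptor. Times: dye 45 min RT, read 110 s. Measured by: kinetic Fluo4 calcium fluorescence. Measure: B score of integrated ratio. Controls: assay buffer as low control, maximal DAMGO as high control.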
TRPC4 potent: TRPC4 (mouse) allosteric potentiation. HEK293 TRPC4beta/mu-opioid, DAMGO EC20, Fluo-4 Ca2+ flux; hits give high values. B-score at 10 µM. actives 0.42% (n = 310,000). AID 2227;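 active means B-score of calcium response area above 5 SD of library B-scores, with initial fluorescence ratio within 5 SD of library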
TRPC4 block: blocks the mouse TRPC4 cation channel. Q9QUQ5. HEK293 TRPC4beta/mu-opioid, DAMGO-evoked Fluo4 calcium flux; hits give low values. actives 0.39% (n = 300,000). AID 2247. B-score at 10 µM;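 active means B-score over 3 SD under the library average, no early fluorescence shift, positive overall ratio signal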
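Assay system: Stable TRPC4beta/mu-opioid receptor HEK293 cells | Reagent: DAMGO in two steps, submaximal then maximal | Compound dosing: Single concentration per test compound | Signal: Fluo4 Ca2+ flux fluorescence | Evaluation: Per-well B score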
Each line names hits and unclear results; the compound was inactive in the other large screens. The list is not random: actives were taken first. Their share in the collection is about 2.3%.

CCN(CC)C(=O)c1ccccc1NC(=O)CN1C(=O)c2ccccc2C1=O	none
CCCCN(C)CCNC(=S)Nc1ccc2nc(N3CCN(CC)CC3)cc(C)c2c1	TRPC4 potent 16
CCOP(=O)(OCC)c1nc(-c2cccc3ccccc23)oc1N1CCCCC1	TRPC4 potent 23
CNC(=S)N1N=C(c2ccccc2)CC1c1ccc(OC)c(OC)c1 (stereo not given)	TRPC4 potent 11
CC(C)C1=Nc2cccc3cccc(c23)N1	TRPC4 block -6
COc1ccc(CNC(=O)c2cc3c(=O)n4cccc(C)c4nc3n(CC3CCCO3)c2=N)cc1 (stereo not given)	none
Cc1ccc(C(=O)C(C)OC(=O)CCN=C2NS(=O)(=O)c3ccccc32)cc1 (stereo not given)	none
CCOC(=O)c1ccccc1NC(=O)COC(=O)CN1C(=O)NC2(CCCC2)C1=O	none
Cc1nc2ccccc2n1CC(O)COc1ccccc1Cl (stereo not given)	TRPC4 block -7
CCOc1c([N+](=O)[O-])cc2c(C)c(C(=O)N3CCN(C)CC3)oc2c1OCC	none
Cc1cccn2c(=O)c3cc(C(=O)NC4CCCCC4)c(=N)n(CCN4CCOCC4)c3nc12	none
CN1CCC(CNC(=O)Nc2ccccc2)(c2ccccc2)CC1	TRPC4 agonist 172
COC(=O)c1ccc(/C=C/c2c(-c3ccsc3)oc3ccc(N4CCOCC4)cc23)cc1	none
COCCNC(=O)/C(C#N)=C/c1ccccc1Br	TRPC4 potent 13
CCOC(=O)CSc1nc2sc3c(c2c(=O)n1-c1ccccc1)CCN(C(C)C)C3	none
Clc1ccc(OCCn2ccnc2)c(Cl)c1	TRPC4 potent 14
CC1Sc2ccc(S(=O)(=O)CCC(=O)NC(C)c3ccccc3)cc2NC1=O (stereo not given)	none
C=CCOc1ccc(/C=N/NC(=O)c2c(C)nc3ccc(Cl)cn23)cc1	none
O=c1c2ccccc2[nH]c(=S)n1CCN1CCN(Cc2ccccc2)CC1	TRPC4 block -6
CC(C)=CCN1CCN(Cc2cn[nH]c2C2CCCCC2)CC1CCO (stereo not given)	none
COCCn1nnnc1C(c1cc2ccc(OC)cc2[nH]c1=O)N1CCN(C2CCCCC2)CC1 (stereo not given)	TRPC4 agonist 136
CCn1cc(C(=O)O)c(=O)c2cc(F)c(N3CCN(C)CC3)cc21	none
Cc1ccc(OCC(=O)c2ccc3c(c2)CCCC3)cc1C	none
COc1ccc(NC(=O)COc2cccc3c2CCNC3=O)cc1	none
O=C(Nc1ccccc1Oc1cccnc1)C1CCCN(Cc2ccccc2O)C1 (stereo not given)	none
O=C(OCC1CCNCC1)c1ccc2c(c1)OCO2	TRPC4 agonist 62
COc1ccc(-c2csc(N(CCCN(C)C)C(=O)c3cccs3)n2)cc1	TRPC4 agonist 56
Cc1nc([N+](=O)[O-])cn1CC(O)c1ccc(F)cc1 (stereo not given)	none
CCCN1CCC(=O)N([C@H](CSc2ccc(OC)cc2)Cc2ccccc2)CC1	none
O=C(Nc1ccc(Nc2ccccc2)cc1)c1ccc(Br)o1	TRPC4 potent 13
Cc1cc(F)ccc1S(=O)(=O)N1CCCOC1CNC(=O)C(=O)NCc1cccnc1 (stereo not given)	none
O=C(CSc1ncccn1)N1CCN(C(=O)CSc2ncccn2)CC1	none
CCN(CC)S(=O)(=O)c1ccc2c(c1)c(=O)c(C(=O)N1CCN(c3ccccn3)CC1)cn2C	none
O=C(CCCNC(=O)c1ccc(Cl)cc1)OCc1cccc(Br)c1	none
O=C(CSc1ccc(-c2ccc(-n3cccn3)cc2)nn1)Nc1ccccc1F	none
Cc1cc([N+](=O)[O-])ccc1NC(=O)CSc1nccc(=O)[nH]1	none
Cc1nc(Nc2ccccc2)sc1C(=O)c1ccc(F)cc1	TRPC4 potent 11
c1ccc(CN2C3=NCCCN3c3ccccc32)cc1	none
CCCn1c(SCC(=O)NC(=O)Nc2ccc(C)cc2C)n[nH]c1=O	TRPC4 potent 12
